Measurements gathered from unrelated publications.
Each line is one published result; the experiments were not run side by side.
Target: Serine/threonine-protein kinase SBK1 (SBK1, Homo sapiens, UniProt Q52WX2)

| SMILES | test | setting | endpoint | result |
| --- | --- | --- | --- | --- |
| COc1ccc2c(c1)O[C@H](c1ccc(OC)c(OC)c1)C[C@@H]2NC(=O)C1(c2ccc3c(c2)OC(F)(F)O3)CC1 | cell-free assay, competition with immobilised ligand | 1 µM | remaining binding | 90% |
| O=C(Nc1cnn(-c2csc(C(=O)NC3COC3)c2)c1)Nc1ccccc1Cl | enzyme activity, inhibitor | 5 µM | remaining activity | 99.1% |
| Nc1ncnc2occ(-c3ccc(NC(=O)Nc4cc(C(F)(F)F)ccc4F)cc3)c12 | cell-free assay, inhibitor | 20 µM | remaining signal | 6.7% |
| CN(c1ccnc(CNc2nc(Nc3ccc4c(c3)CC(=O)N4)ncc2C(F)(F)F)n1)S(C)(=O)=O | cell-free assay, competition with immobilised ligand | 1 µM | remaining binding | 34% |
| Cc1sc(C(=O)NC2COC2)cc1-n1cc(NC(=O)Nc2c(F)cccc2Cl)cn1 | enzyme activity, inhibitor | 10 µM | remaining activity | 87.5% |
| COc1cc(Cl)c(C(=O)N[C@@H](CN[C@H]2CC[C@@H](N)CC2)Cc2ccc(C#N)cc2)cc1-c1ccc(CN[C@H](C)c2ccc(C)cc2)o1 | enzyme activity, inhibitor | 1 µM | remaining activity | 98% |
| CN1CC(Oc2cnc(C#N)cc2-c2ccn3nc(NC(=O)C4CC4)cc3c2)C1 | enzyme activity, inhibitor | 1 µM | inhibition | 15% |
| Cc1ccc(C(=O)Nc2ccc(CN3CCN(C)CC3)c(C(F)(F)F)c2)cc1C#Cc1cnc2cccnn12 | enzyme activity, inhibitor | 23.5 nM | remaining activity | 80% |
